Drawing on ChEMBL document CHEMBL4312005, “Optimization of pyrrolizine-based Schiff bases with 4-thiazolidinone motif: Design, synthesis and investigation of cytotoxicity and anti-inflammatory potency” (Eur J Med Chem, 2020), this text covers selectivity ratio, IC50 and viability for seven molecules.

Data set [1] in a line: Selectivity index, ratio of IC50 for cytotoxicity against human MRC5 cells to IC50 for antiproliferative activity against human A2780 cells. As to conditions: MRC5 cells versus A2780 cells.
Data set [2] in a line: Selectivity index, ratio of IC50 for cytotoxicity against human MRC5 cells to IC50 for antiproliferative activity against human HT-29 cells. As to conditions: MRC5 cells versus HT-29 cells.
Data set [3] concerns MCF7. Put plainly: Antiproliferative activity against human MCF7 cells assessed as reduction in cell growth incubated for 72 hrs by MTT assay. The data set is classed as functional, cell-based. As to conditions: MCF7, 72 h. In outline:
(§1)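 MTT assay on MCF-7, A2780, HT29 and normal MRC5 fibroblast lines (ATCC) grown in DMEM with 10% FBS. Cells exposed to compounds for 72 h, then reduced MTT read at 570 nm.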
In general terms: Tetrazolium assays rely on reduction of a dye to a coloured formazan, in cell work by metabolically active cells.

For data set [4], the target named is Prostaglandin G/H synthase 1 (Homo sapiens, UniProt P23219). Briefly: Inhibition of human COX1 using arachidonic acid as substrate incubated for 2 mins by ELISA method. (In general: ELISA stands for enzyme-linked immunosorbent assay.)
Sequence of Prostaglandin G/H synthase 1 (P23219 whole entry): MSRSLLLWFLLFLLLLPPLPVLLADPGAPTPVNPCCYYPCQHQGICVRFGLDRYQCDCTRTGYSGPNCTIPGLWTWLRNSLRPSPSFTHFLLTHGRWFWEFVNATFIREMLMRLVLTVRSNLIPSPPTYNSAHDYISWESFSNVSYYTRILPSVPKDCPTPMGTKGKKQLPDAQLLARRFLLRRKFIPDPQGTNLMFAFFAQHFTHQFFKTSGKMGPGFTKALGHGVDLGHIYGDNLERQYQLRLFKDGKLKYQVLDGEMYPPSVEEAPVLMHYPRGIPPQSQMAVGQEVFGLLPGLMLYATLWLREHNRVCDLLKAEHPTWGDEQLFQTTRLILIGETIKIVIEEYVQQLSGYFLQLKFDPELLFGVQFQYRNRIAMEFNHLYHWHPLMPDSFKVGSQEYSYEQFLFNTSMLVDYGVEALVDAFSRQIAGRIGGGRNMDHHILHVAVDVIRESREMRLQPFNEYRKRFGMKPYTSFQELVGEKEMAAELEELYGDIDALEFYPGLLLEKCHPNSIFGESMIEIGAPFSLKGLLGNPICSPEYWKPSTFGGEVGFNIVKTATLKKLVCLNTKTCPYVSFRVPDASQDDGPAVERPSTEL
In data set [5] the test system is MCF7. Put plainly: Antiproliferative activity against human MCF7 cells assessed as cell viability at 5 uM incubated for 48 hrs by MTT assay (reference value: 100 %). The data set is classed as functional. Particulars: MCF7, 48 h, read-out: Activity. In outline: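 Preliminary single-dose screen by MTT assay. MCF-7 cells grown in DMEM/10% FBS were exposed to 5 μM compound for 48 h, and growth% was determined. Values are mean ± S.D., n = 6.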

For data set [6], the system named is HT-29. Put plainly: Antiproliferative activity against human HT-29 cells assessed as reduction in cell growth incubated for 72 hrs by MTT assay. The data set is classed as functional, cell-based. As to conditions: HT-29, 72 h. A digest of the protocol: as §1
Data set [7] relates to A2780. Put plainly: Antiproliferative activity against human A2780 cells assessed as reduction in cell growth incubated for 72 hrs by MTT assay. The data set is classed as functional, cell-based. Particulars: A2780, 72 h. A digest of the protocol: as §1
The nature of data set [8]: Selectivity index, ratio of IC50 for cytotoxicity against human MRC5 cells to IC50 for antiproliferative activity against human MCF7 cells. As to conditions: MRC5 cells versus MCF7 cells.
The test system of data set [9] is MRC5. Briefly: Cytotoxicity against human MRC5 cells assessed as reduction in cell growth incubated for 72 hrs by MTT assay. The data set is classed as cell-based. As to conditions: MRC5, 72 h. In outline:
as §1

The term IC50 denotes the midpoint of a concentration-inhibition curve. For the molecule `N#Cc1c(/N=C/c2cccs2)c(C(=O)Nc2ccc(Br)cc2)n2c1CCC2`, the selectivity ratio in data set [1], in data set [2] and in [8] was 1 to 10 in each case. Also, the IC50 in data set [3] was 9.41 µM; in data set [4], over 100 µM; in [6], 3.65 µM; in data set [7] it was 19.3 µM; in data set [9], 23.1 µM. The viability at 5 µM in data set [5] stood at 77%.

On to `CCC1SCC(=O)N1c1c(C#N)c2n(c1C(=O)Nc1ccccc1)CCCC2` (stereo unspecified), for which the IC50 in data set [3] came to 0.84 µM; in data set [4] it was 65.4 µM; in [6], 2.06 µM; in [7], 4.24 µM; in data set [9], 11.1 µM. In addition, the selectivity ratio in data set [8] was 3 to 15.

Regarding `CC/C=N/c1c(C#N)c2n(c1C(=O)Nc1ccccc1)CCCC2`, the IC50 in data set [3] was found to be 1.43 µM; in data set [4] it was 27.2 µM; in [6], 0.14 µM; in data set [7], 15.6 µM; in data set [9], 1.53 µM.

Take `N#Cc1c(/N=C/c2ccc(Cl)cc2)c(C(=O)Nc2ccc(Br)cc2)n2c1CCC2`: the selectivity ratio in [1], in data set [2] and in data set [8] was 2 to 52 in each case. Moreover, the IC50 in data set [3] is 6.03 µM; in data set [4], over 100 µM; in [6] it was 7.79 µM; in [7], 8.3 µM; in [9], 13.8 µM. In addition, in data set [5], the viability at 5 µM worked out at 73%.

Consider `N#Cc1c(/N=C/c2cccnc2)c(C(=O)Nc2ccc(Br)cc2)n2c1CCC2`, for which the selectivity ratio in [1], in data set [2] and in data set [8] was 1 to 10 throughout. For the same molecule, the concentration for half-maximal inhibition (IC50) in [3] was 11.3 µM; in data set [4] it was over 100 µM; in data set [6] it was 2.63 µM; in data set [7] it was 23 µM; in data set [9] it was 25.6 µM. The viability at 5 µM in data set [5] stood at 81%.

As for `CC/C=N/c1c(C#N)c2n(c1C(=O)Nc1ccc(Br)cc1)CCC2`, the selectivity ratio in [1], in data set [2] and in data set [8] was 24 to 152 each time. Further, the IC50 in data set [3] was 0.14 µM; in [4], 14.2 µM; in data set [6], 0.89 µM; in data set [7], 0.27 µM; in [9] it was 21.2 µM. Moreover, in [5], the viability at 5 µM is 49%.

`N#Cc1c(/N=C/c2ccccc2)c(C(=O)Nc2ccc(Br)cc2)n2c1CCC2`: the selectivity ratio in [1], in [2] and in [8] was 2 to 52 each time. In addition, the IC50 in [3] was 0.5 µM; in [4], over 100 µM; in [6], 2.97 µM; in data set [7], 4.16 µM; in data set [9], 9 µM. Moreover, the viability at 5 µM in data set [5] worked out at 73%.
